In ChEMBL document CHEMBL4513216, “Probing the Open Global Health Chemical Diversity Library for Multistage-Active Starting Points for Next-Generation Antimalarials” (ACS Infect Dis, 2020):

Assay: Toxicity liver stage against HepG2, at 10uM
Format: cell-based
Design: test concentration 10 uM, cell line HepG2-A16-CD81EGFP
Details: human, HepG2-A16-CD81EGFP cells; read-out: INHIBITION
How it was run: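 Uninfected HepG2-A16-CD81EGFP cells, 3 × 10^3 per well, 1536-well, plated on prespotted compound at 10 μM final, parasite-free screening media added to match infected plates; puromycin 10 μM positive, DMSO 0.5% negative; run in parallel with 48 h PbLuc assay at 37 °C, 5% CO2; viability by CellTiter-Glo luminescence, normalized to controls.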

Row | SMILES | cytotoxicity at 10 µM
1 | CCS(=O)(=O)N1CCc2ccc(NC(=O)NCc3ccccc3)cc21 | 10.9%
2 | CC(C)NC(=O)CNC(=O)N1CCc2c([nH]c3ccc(Cl)cc23)C1 | 7.15%
3 | CC(C)n1ncc2c1NC(=O)CC21C(=O)Nc2c(Cl)cc(Br)cc21 (stereo not drawn) | -5.15%
4 | CC1CCN(S(=O)(=O)c2cccn(CC(=O)NC(C)(C)C)c2=O)CC1 | 0.00219%
5 | O=C(C1CCCC1)N1CC(c2nc(Cc3ccccc3)no2)C1 | 4.84%
6 | CSCC(C)(O)CNS(=O)(=O)c1ccc(Br)cc1 (stereo not drawn) | -1.61%
7 | O=C(O)CC(CC(=O)NCc1ccsc1)c1cccs1 (stereo not drawn) | -8.43%
8 | O=C(NC1CC1)N1CC[C@@H](O)[C@@H]1Cc1ccccc1 | 1.91%
9 | CCCS(=O)(=O)N1Cc2nccn2CC(Cn2cccn2)C1 (stereo not drawn) | -120%
10 | CN(C)c1nccc(N2CCO[C@H]3CN(Cc4ccco4)C[C@H]32)n1 | -122%
11 | Cc1cccc(CSc2ncc(Br)c(C(=O)O)n2)c1 | -9.41%
12 | Cc1ccc(C2CCCCCN2Cc2cn(C)nc2C)cc1 (stereo not drawn) | -8.56%
13 | Cc1cnc(N2CC3(CCN(C(=O)c4ccoc4)C3)C2)nc1 | -10.1%
14 | CN1C[C@H]2CCN(C(=O)NC3CCCC3)CC[C@H]2S1(=O)=O | 2.66%
15 | CC(C)Nc1nc(O)cc(C2CC(=O)N(C3CCCCC3)C2)n1 (stereo not drawn) | 4.5%
16 | Fc1ccc2[nH]c3c(c2c1)CCN1C(c2ccccn2)N2CCC31CC2 (stereo not drawn) | 6.16%
17 | Cc1nonc1CN(C)Cc1cnn(-c2ccc(F)cc2)c1 | -16.3%
18 | Cn1cc(C(=O)N2CCN(c3ccccc3)CC2)ccc1=O | -0.408%
19 | CCc1noc(C(C)N2CCC(NS(=O)(=O)c3cccs3)CC2)n1 (stereo not drawn) | 8.45%
20 | CC(C)CCN(C)Cn1ncc2cn(-c3ccccc3)nc2c1=O | 6.72%
21 | Cc1ccc(C(C)NC(=O)CSCC(N)=O)cc1 (stereo not drawn) | 3.37%

Row | SMILES | cytotoxicity at 10 µM
22 | O=c1n(CCNCc2ccc3ccccc3c2)nc2ccccn12 | 18.6%
23 | Cc1ccc(C(C)NCCc2nccn2Cc2ccccc2)o1 (stereo not drawn) | 1.98%
24 | COCCNC(=O)NC(c1ccccc1)c1ccccc1OC (stereo not drawn) | -0.238%
25 | CCN(C(=O)CN1CCCC1c1c(C)nn(C)c1OC)C1CC1 (stereo not drawn) | -0.54%
26 | CC1CCCN(CCCNC(=O)Cc2csc(-c3ccoc3)n2)C1 (stereo not drawn) | 3.39%
27 | CC(C)(C)n1ncc2c(=O)[nH]c(N3CC(O)C3)nc21 | -8.61%
28 | CCC(C)(NCC(=O)NC(C)C)c1nccs1 (stereo not drawn) | 3.26%
29 | CC(C)C(C(=O)N1CCCN(Cc2cscn2)CC1)n1cncn1 (stereo not drawn) | -2.1%
30 | CC(C)CN1CCC(NC(=O)c2ccc(F)cc2Cl)CC1 | -17.1%
31 | CC(CN1CCOCC1)NC(=O)c1cc(Cl)c2c(c1)OCCO2 (stereo not drawn) | -1.4%
32 | Cc1ccc(OCCN(C)Cc2cscn2)cc1 | 0.51%
33 | O=C(Nc1ccc(F)cc1)NC1(CCO)CCOCC1 | 22.3%
34 | N#CC1(NC(=O)Cn2nnc(-c3cc4ccccc4o3)n2)CCCC1 | 0.696%
35 | Cc1cc(C)n(-c2cncc(NCCNC(=O)C(C)C)n2)n1 | -2.91%
36 | COCc1nc(NCC2CCS(=O)(=O)C2)c2cnn(C)c2n1 (stereo not drawn) | -5.97%
37 | Cc1cccnc1CCNC(=O)CC1C(=O)NCCN1CCC(C)C (stereo not drawn) | 9.01%
38 | Cc1nc(O)cc(CCNc2nccc(CCC(F)(F)F)n2)n1 | -149%
39 | O=C(c1ccc(Cn2cnnn2)cc1)N1CCC(c2ccncc2)CC1 | 0.571%
40 | COCc1noc(CN2CC(Cc3ccccc3)CC2=O)n1 (stereo not drawn) | -0.472%
41 | CCn1nc(C)c(NC(=O)CN(C)C(C)c2nccs2)c1C (stereo not drawn) | -143%
42 | CN(Cc1cc(C(C)(C)C)n[nH]1)C(=O)c1ccccc1C1CCNC1 (stereo not drawn) | -2.32%

Row | SMILES | cytotoxicity at 10 µM
43 | Cn1cnnc1CN1CCC2(CCCN(C3CCCCC3)C2=O)C1 (stereo not drawn) | -117%
44 | Cc1nc(C(C)N(C)Cc2nc(CCC(C)C)no2)c(C)s1 (stereo not drawn) | -4.76%
45 | Cc1ccc2oc(CN3CCC(C(=O)O)(n4ccnc4)CC3)c(C)c2c1 | -9.06%
46 | O=C(c1cccc(S(=O)(=O)NCCc2ccccn2)c1)N1CCOCC1 | -0.764%
47 | COCCC1(CO)CCCN(Cc2ccncc2)C1 (stereo not drawn) | -141%
48 | O=C(CC1CNCCO1)N1CCC(c2cc(N3CCCC3)ncn2)CC1 (stereo not drawn) | 5.81%
49 | O=C(NCC1CCOC1)c1csc(-c2ccc(F)cc2)n1 (stereo not drawn) | -3.06%
50 | Cc1nc(C2CCCN(C(=O)CCCn3cccn3)C2)sc1C (stereo not drawn) | -0.317%
51 | COc1ccnc(N2CCN(CC(=O)N3CCC(C)CC3)CC2)n1 | -3.63%
52 | COCCCN1CCN(CCOC)C(C)C1 (stereo not drawn) | -13.4%
53 | Cc1nc(CN(C)C2CCN(CC3CCCC3)C2)no1 (stereo not drawn) | -5%
54 | c1ncn(CC2CCCN(Cc3cn4ccsc4n3)C2)n1 (stereo not drawn) | -7.04%
55 | Cc1ncsc1C(=O)N(C)Cc1ccsc1 | -9.8%
56 | c1ccc(-c2noc(CN3CCCC(Cn4cncn4)C3)n2)nc1 (stereo not drawn) | 3.12%
57 | CC(C)c1nc(CN2CCCN(Cc3nccn3C)CC2)no1 | 1.13%
58 | Cc1cc(C2CCCN(C(=O)COc3cc(C)on3)C2)n[nH]1 (stereo not drawn) | -3.87%
59 | Cc1ccc(CNCC2CCN(CC(O)c3ccccc3)CC2)o1 (stereo not drawn) | -3.33%
60 | COCCC(=O)N1CCCN(Cc2nccn2C(C)C)CC1 | -10.1%
61 | COCc1nc(C(=O)N2CCCC2c2cccc(C)c2)cs1 (stereo not drawn) | -8.93%
62 | COCCCNC(=O)Nc1ccc(F)c(C(N)=O)c1 | -12.9%
63 | Cc1cnn(CC2CCCCN2c2nn3cc(C)nc3s2)c1 (stereo not drawn) | -18.4%

Row | SMILES | cytotoxicity at 10 µM
64 | CCCc1n[nH]c(C2CN(CCc3cccs3)CCO2)n1 (stereo not drawn) | 4.1%
65 | Cc1ccc(CC(=O)N2CCCN(Cc3nccn3C)CC2)cn1 | -22.3%
66 | CN1CCN(C2CCN(Cc3nnc(C(C)(C)C)o3)CC2)C1=O | -16.2%
67 | O=C(NCCCNc1ccc(C(F)(F)F)cn1)c1ccc(F)cc1F | 3.61%
68 | Cc1ccc(C(=O)Nc2cc(F)ccc2OCC2CCCO2)cn1 (stereo not drawn) | 0.207%
69 | CCc1nc(CC(=O)N2CCCC2CN2CCCC2)cs1 (stereo not drawn) | 7.27%
70 | COc1cccc(Nc2nc(C3CCCNC3)c3ccccn23)c1 (stereo not drawn) | -0.47%
71 | O=C1COC2(CCN(Cc3ccoc3)CC2)CN1c1ccccc1 | -122%
72 | O=c1cccnn1CC1CN(CC2CCCC2)Cc2nccn2C1 (stereo not drawn) | 5.03%
73 | O=C(c1cscn1)N1CC[C@@H]2[C@@H]1CCN2C1CCOCC1 | 2.11%
74 | O=C(N1CCOCC1)[C@@]12CCO[C@@H]1CCN(CCN1CCCCC1)C2 | -3.78%
75 | CNC(=O)[C@H]1C[C@@H]2CN(S(=O)(=O)c3cccc(F)c3)C[C@@H]2N1C | -4.94%
76 | Cc1nc(CN2CCN(C3CCOC3)Cc3cccnc32)cs1 (stereo not drawn) | 8.91%
77 | CN(C)C(=O)[C@@H]1C[C@H]2OCC[C@H]2N(CCOc2ccc(Cl)cc2)C1 | -124%
78 | Cc1noc(C)c1CN1CCO[C@H]2CN(Cc3cnn(C)c3)C[C@H]21 | -0.292%
79 | Cn1cccc1C(=O)N1CCC2(CC1)CC(N1CCOCC1)C2 | -8.25%
80 | COCCN1CC[C@@H]2O[C@@H](COCC(=O)N3CCCC3)CC[C@@H]21 | -18.1%
81 | CCc1c(C)[nH]c(C2(N)CCCC2)nc1=O | -0.327%
82 | COC1COC2(CCN(Cc3cccc(C#N)c3)CC2)C1 (stereo not drawn) | -1.75%
83 | N#Cc1ccc(C(=O)O)nc1C=Cc1cccc(F)c1 | 8%
